{"source": "paper PMC7135742", "about": "(Nature biomedical engineering, 2020)", "key": {"[1]": {"molecular_target": "LS301 (cypate-cyclic(DCys-Gly-Arg-Asp-Ser-Pro-Cys)-Lys-OH)", "experiment": "MST"}, "[2]": {"test_system": "pANXA2 in 4T1 cells", "experiment": "Western blot of pANXA2 levels after insulin / PP2 treatment", "assay_type": "cell-based, murine", "conditions": "100 nM insulin 4 h, PP2 co-administration", "how_it_was_run": "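4T1 murine breast cancer cells serum-starved overnight, then treated with 100 nM insulin for 4 h or with PP2, following the same protocol as the insulin imaging study. Cells lysed by ultrasonic homogenisation in RIPA buffer (10 mM Tris-HCl, pH 8.0), and lysates resolved by SDS-PAGE and immunoblotted for pANXA2.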"}, "[3]": {"test_system": "4T1 luc/GFP cells", "experiment": "In vitro blocking study of LS301 uptake", "assay_type": "cell-based, murine", "conditions": "24 h, LS301 1 µM, blocking agent 50 µM"}, "[4]": {"test_system": "tumours", "conditions": "cited from earlier work"}, "[5]": {"molecular_target": "LS301", "experiment": "MST of LS301 with whole-cell lysate", "conditions": "reference: lysate of insulin-stimulated 4T1 cells; sites Y23"}, "[6]": {"test_system": "A549, MDA-MB-231, and 4T1", "experiment": "Cellular uptake by fluorescence microscopy, solid cancer cell lines", "assay_type": "cell-based", "conditions": "1 μM cypate, all cells", "how_it_was_run": "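Cells were grown in medium with 10% FBS and penicillin/streptomycin (37°C, 5% CO2), then seeded overnight on 8-chamber slides. Compound stock was made in 20% DMSO in PBS (pH 7.4) and diluted into medium to 1 µM final, then incubated at 37°C for several time points. SYTO 13 nuclear stain was added for 45 min at 37°C before epifluorescence or confocal imaging.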"}}, "data": [{"molecule": "Purified ANXA2 protein (Annexin A2) (from UniProt P07355 1-339) (natural protein)", "values": [{"measurement": "Kd", "setting": "[1]", "result": 0.389, "unit": "nM"}]}, {"molecule": "insulin: stimulates tyrosine-23 phosphorylation of ANXA2", "values": [{"measurement": "effect on pANXA2 levels in 4T1 cells", "setting": "[2]", "result": "increased levels of pANXA2 relative to unstimulated cells"}]}, {"molecule": "Purified pANXA2 protein (Annexin A2 phosphorylated at tyrosine 23) (from UniProt P07355 1-339) (natural protein)", "values": [{"measurement": "Kd", "setting": "[1]", "result": 0.075, "unit": "nM"}]}, {"molecule": "LCKLSL", "values": [{"measurement": "blocking of LS301 binding and internalization in cells", "setting": "[3]", "result": "inhibited the binding and internalization of LS301 in cells"}]}, {"molecule": "Cypate-GRDSPK", "values": [{"measurement": "retention of Cypate-GRDSPK in tumours", "setting": "[4]", "result": "the retention was transient"}]}, {"molecule": "CC(C)(C)n1nc(-c2ccc(Cl)cc2)c2c(N)ncnc21", "note": "[PP2]", "values": [{"measurement": "effect on pANXA2 levels in 4T1 cells", "setting": "[2]", "result": "this effect was suppressed"}]}, {"molecule": "ANXA2 (endogenous, 4T1 cells) (from UniProt P07356) lysate of PP2-treated 4T1 cells", "values": [{"measurement": "KD", "setting": "[5]", "result": "weaker; reference 0.017 ± 0.004 nM"}]}, {"molecule": "CC1(C)C(/C=C/C=C/C=C/C=C2/N(CCC(=O)O)c3ccc4ccccc4c3C2(C)C)=[N+](CCC(=O)[O-])c2ccc3ccccc3c21", "note": "[cypate]", "values": [{"measurement": "cellular retention of cypate alone", "setting": "[6]", "result": "only transient retention in all cells"}]}]}
